In series [1] the target is T1, Protein farnesyltransferase (Homo sapiens, UniProt P49354+P49356). Briefly: Inhibition of Hras Farnesyl protein transferase (FPT). It counts as protein-complex assay.
Series [2] in a line: Area under curve was determined using 20%aqueous hydroxypropyl-beta-cyclodextrin (HPbetaCD) as vehicle. Compound was administered orally to nude mice at a dose of 25 mg/kg. In kind it is ADME, organism-based. Also on record: dose 25 mg/kg, route oral. As to conditions: mouse, in vivo, po. The procedure, abridged:
(§1)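 Nude mice were dosed at 25 mpk, intravenously or orally as the line states, in 20% aqueous hydroxypropyl-β-cyclodextrin or 0.4% aqueous methyl cellulose. Serum was sampled over 24 h. Each time point came from sera of different animals.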

A short description of series [3]: Area under curve was determined using 20%aqueous hydroxypropyl-beta-cyclodextrin (HPbetaCD) as vehicle. Compound was administered intravenously to nude mice at a dose of 25 mg/kg. In kind it is ADME, organism-based. Details: dose 25 mg/kg, route intravenous. As to conditions: mouse, in vivo, iv. The method, boiled down:
as §1

Series [4] is described as follows: Maximum concentration (Cmax) using 20%aqueous hydroxypropyl-beta-cyclodextrin (HPbetaCD) as vehicle. compound was administered intravenously to nude mice at a dose of 25 mg/kg. It counts as ADME, organism-based. The note with it: mouse, in vivo, iv. Details: dose 25 mg/kg, route intravenous. The procedure, abridged:
as §1

Series [5] can be described thus: Bioavailability in mouse (nude) using 20% aqueous hydroxypropyl-beta-cyclodextrin (HPbetaCD) as vehicle 25 mg/kg. In kind it is ADME, organism-based. The note with it: nude, in vivo.
The nature of series [6]: Percent bioavailability was administered by using 0.4% Methyl cellulose (MC) as vehicle to nude mice at a dose of 25 mg/kg (micronized sample). It counts as ADME, organism-based. The note with it: mouse, in vivo, read-out: Bioavailabiility. The method, boiled down: (§2)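 A micronized sample was given orally at 25 mpk to nude mice in 0.4% aqueous methyl cellulose. Serum was collected over 24 h, with separate animals for each time point.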

Series [7] is described as follows: Bioavailability in mouse (nude) (dose 0.4% Methylcellulose (MC) as vehicle 25 mg/kg). In kind it is ADME, organism-based. The note with it: in vivo.
Series [8] can be described thus: Maximum concentration (Cmax) using 0.4% Methyl cellulose (MC) as vehicle. compound was administered orally to nude mice at a dose of 25 mg/kg. In kind it is ADME, organism-based. Also on record: dose 25 mg/kg, route oral. As to conditions: mouse, in vivo, po. The method, boiled down:
as §1

Series [9] is described as follows: Area under curve was determined using 0.4% Methyl cellulose (MC) as vehicle. Compound was administered intravenously to nude mice at a dose of 25 mg/kg. It counts as ADME, organism-based. Also on record: dose 25 mg/kg, route intravenous. As to conditions: mouse, in vivo, iv. The procedure, abridged: as §1
Series [10] is described as follows: Maximum concentration (Cmax) using 20%aqueous hydroxypropyl-beta-cyclodextrin (HPbetaCD) as vehicle. compound was administered orally to nude mice at a dose of 25 mg/kg. In kind it is ADME, organism-based. Details: dose 25 mg/kg, route oral. The note with it: mouse, in vivo, po. The method, boiled down:
as §1

For series [11], the target named is T1, Protein farnesyltransferase. Put plainly: Effect on Ras processing in Cos-1 monkey kidney cells expressing either H-Ras-Val 12-CVLS or H-Ras-Val12. It counts as functional, cell-based, Cercopithecidae. The method, boiled down:
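Ras processing was tested in Cos-1 monkey kidney cells transiently expressing H-Ras-Val12-CVLS or H-Ras-Val12. IC50 values are single-point determinations.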

Series [12] is described as follows: Half life was administered by using 20%aqueous hydroxypropyl-beta-cyclodextrin (HPbetaCD) as vehicle to nude mice at a dose of 25mpk,. In kind it is ADME, organism-based. As to conditions: mouse, in vivo, 25 mg/kg.
The nature of series [13]: Maximum concentration (Cmax) using 0.4% Methyl cellulose (MC) as vehicle. compound was administered intravenously to nude mice at a dose of 25 mg/kg. In kind it is ADME, organism-based. Details: dose 25 mg/kg, route intravenous. As to conditions: mouse, in vivo, iv. The method, boiled down:
as §1

Series [14] is described as follows: Maximum concentration (Cmax) using 0.4% Methyl cellulose (MC) as vehicle. compound was administered orally to nude mice at a dose of 25 mg/kg (micronized sample). It counts as ADME, organism-based. Also on record: dose 25 mg/kg, route oral. As to conditions: mouse, in vivo, po. The method, boiled down:
as §2

Series [15] can be described thus: Area under curve was determined using 0.4% Methyl cellulose (MC) as vehicle. Compound was administered orally to nude mice at a dose of 25 mg/kg. It counts as ADME, organism-based. The note with it: mouse, in vivo, po. Details: dose 25 mg/kg, route oral. The method, boiled down: as §1
Series [16] in a line: Area under curve was determined using 0.4% Methyl cellulose (MC) as vehicle. Compound was administered orally to nude mice at a dose of 25 mg/kg (micronized sample). It counts as ADME, organism-based. Details: dose 25 mg/kg, route oral. As to conditions: mouse, in vivo, po. The method, boiled down:
as §2

Series [17] relates to NIH-3T3 (Mus musculus). Briefly: Inhibition of tumor colony formation in soft agar.

For the compound `O=C(CC1CCN(C(=O)c2ccc[n+]([O-])c2)CC1)N1CCC([C@H]2c3ncc(Br)cc3CCc3cc(Cl)cc(Br)c32)CC1`, the half-inhibitory concentration (IC50) in series [1] worked out at 2.1 nM; in [11] it was 7 nM; in series [17] it was 165 nM. The area under the curve (AUC) in [2] came out at 70100 ng·h/mL; in series [3], 62000 ng·h/mL; in [9] it was 62000 ng·h/mL; in series [15] it was 3600 ng·h/mL; in series [16], 5750 ng·h/mL. Further, the Cmax in series [4] amounted to 52.3 µM; in [8] it was 750 nM; in [10], 16.2 µM; in [13], 52.3 µM; in series [14], 2270 nM. Moreover, the bioavailability in series [5] was determined as 113%; in [6], 9.28%; in [7], 5.81%. This compound also showed a half-life in [12] of 85.2 min.

These data come from ChEMBL document CHEMBL1132302, “Identification of pharmacokinetically stable 3, 10-dibromo-8-chlorobenzocycloheptapyridine farnesyl protein transferase inhibitors with potent enzyme and cellular activities” (J Med Chem, 1999).
